# PG9 Ab binder: PG9 antibody binding by small molecule; AID 624416; inhibition, % at 6.7 µM; TR-FRET gp120-PG9 antibody binding; 360,000 tested, 0.43% active; in the data active means inhibition above about 8.5%
# ABCB6 inh 2: human ABCB6 transporter inhibition | Q9NP58 | K562-ABCB6 porphyrin accumulation, flow cytometry, 1 h; hits give low values | fluorescence ratio to DMSO, % at 10 µM | 360,000 tested, 0.19% active | AID 602162;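 active means fluorescence ratio to DMSO below 75%, the collection mean minus 3 SD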;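 further: signal is porphyrin accumulated inside mitochondria; 100% equals median channel fluorescence of DMSO control wells; lower ratio means ABCB6 inhibition with less porphyrin fluorescence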
# Target sequence (Q9NP58 whole entry, looked up): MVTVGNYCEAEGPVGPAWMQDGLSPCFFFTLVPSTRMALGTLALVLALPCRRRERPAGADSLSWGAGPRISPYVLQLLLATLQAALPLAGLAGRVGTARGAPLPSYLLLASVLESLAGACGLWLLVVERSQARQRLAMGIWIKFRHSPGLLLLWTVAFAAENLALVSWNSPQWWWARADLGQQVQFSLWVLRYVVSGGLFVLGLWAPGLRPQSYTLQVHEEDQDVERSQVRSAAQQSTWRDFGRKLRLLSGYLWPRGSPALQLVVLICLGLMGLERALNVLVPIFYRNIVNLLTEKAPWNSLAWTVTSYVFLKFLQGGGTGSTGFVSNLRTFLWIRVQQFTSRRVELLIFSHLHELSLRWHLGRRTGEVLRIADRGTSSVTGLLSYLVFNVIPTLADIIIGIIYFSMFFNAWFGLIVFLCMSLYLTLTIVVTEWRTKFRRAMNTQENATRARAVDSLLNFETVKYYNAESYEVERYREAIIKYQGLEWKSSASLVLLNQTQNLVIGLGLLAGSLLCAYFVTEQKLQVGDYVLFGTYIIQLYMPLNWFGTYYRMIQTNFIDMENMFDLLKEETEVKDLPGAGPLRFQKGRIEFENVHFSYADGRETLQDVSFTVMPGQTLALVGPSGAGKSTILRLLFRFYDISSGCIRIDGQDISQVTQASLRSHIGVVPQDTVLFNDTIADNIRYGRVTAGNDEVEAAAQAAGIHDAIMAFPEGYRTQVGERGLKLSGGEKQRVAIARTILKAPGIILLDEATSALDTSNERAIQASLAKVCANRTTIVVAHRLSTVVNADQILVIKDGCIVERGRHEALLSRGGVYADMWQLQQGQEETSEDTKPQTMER
# Arr AP2 block: human beta-arrestin and AP2 interaction inhibition | FITC-arrestin peptide / GST-AP2 beads, flow cytometry; AP2 beta2 appendage carries R879A mutation | inhibition, % at 10 µM | 340,000 tested, 0.31% active;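 active means inhibition above a set limit, near 3 SD of compounds lacking own fluorescence, cut at about 54% in these data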;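 further: plate controls were DMSO wells for no effect and 5 µM unlabelled arrestin peptide for full effect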
#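 Material – GST-tagged AP2 beta2-adaptin appendage (R879A) on 4 µm glutathione beads · Probe or stimulus – fluorescein-tagged arrestin peptide at 50 nM final · Timing – 12 min plus 1 h, RT · Detection – bead flow cytometry, FITC channel · Read-out basis – inhibition as reduced fluorescein signal on beads, percent · Medium – PBS plus Tween 20 (0.05%) and BSA (0.1%)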
# iPSC survival up: enhancers of human iPSC single-cell survival; survival enhancement, % at 20 µM; AID 602274; hiPSC single-cell survival, ATPlite luminescence; 100% = ROCK inhibitor wells, 0% = DMSO; 360,000 tested, 0.044% active; in the data active means survival enhancement above about 18%;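 further: cells exposed to compounds for 16 hours before the ATP read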
# ABCB6 blocker 1: blocks the human ABCB6 transporter. shares compounds with ABCB6 inh 2. K562-ABCB6 porphyrin accumulation, flow cytometry, 1 h; hits give low values. ratio response (% of DMSO), % at 10 µM. 700 tested, under 10 active. AID 602430;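 active means repeat-averaged ratio response below 75% of DMSO, the collection mean minus 3 SD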;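 further: median porphyrin fluorescence at 575 nm with 488 nm excitation from mitochondria; lower ratio means less porphyrin signal so ABCB6 inhibition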
# K562 vector FC: effect in K562 cells lacking ABCB6, counter-screen. percent response (fluorescence), % at 100 µM. 25 tested, under 10 active. shares compounds with ABCB6 inh 2. K562 empty-vector cells, flow cytometry fluorescence, 1 h;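 active means compounds whose half-maximal effective concentration is below 100 µM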
# Starred values were filed as active, the others as inactive; x = no result shown. This is a sample that favours compounds with a hit; in the whole collection about 0.89% have one here.
SMILES,PG9 Ab binder,ABCB6 inh 2,Arr AP2 block,iPSC survival up,ABCB6 blocker 1,others
Cc1cccc(CS(=O)(=O)c2ncc(Cl)c(C(=O)Nc3c(C)cccc3C)n2)c1,1.7,100.0,36.7,-0.3,94.0,
CCn1c(SCC(=O)Nc2nc3ccc(OC)cc3s2)nc2c1c(=O)n(C)c(=O)n2C,2.4,72.0*,12.6,-1.5,100.0,
O=C(c1ccco1)N1CCC(c2nc3c(nnn3Cc3ccccc3Cl)c(=O)[nH]2)CC1,1.5,97.0,-1.7,-0.5,96.0,
COc1ccccc1OCc1nnc(SCC(=O)c2cc(Cl)ccc2OC)o1,1.8,68.0*,3.8,-0.8,98.0,
CN(C(=O)CCc1cn(C)c2ccccc12)c1ccc(Oc2cccnc2)cc1,-1.1,x,x,x,x,
CC(C)NS(=O)(=O)c1ccc(CCC(=O)Nc2ccc3c(c2)OCCO3)cc1,0.0,105.0,5.2,6.2,x,
Cc1ccccc1CS(=O)(=O)c1ncc(Cl)c(C(=O)Nc2ccc(F)cc2)n1,-0.1,36.0*,-7.5,3.1,x,K562 vector FC=299.1
COc1cc2c(C(=O)NCCN(C)C)cn(CC(C)C)c(=O)c2cc1OC,-0.8,69.0*,-2.4,-0.2,101.0,
CCOc1ccc(C(=O)CCC(=O)Nc2cc(C)ccn2)cc1,-0.4,74.0*,25.4,-0.6,104.0,
COC(=O)COc1cccc(NC(=O)c2ccccc2)c1,0.6,74.0*,2.5,-1.3,100.0,
O=S(=O)(c1cccs1)N1CCCc2nc(-c3ccc(F)cc3)ccc21,1.5,x,x,x,x,
O=C(NCC1(N2CCCCC2)CCCCC1)c1cccc(NS(=O)(=O)c2ccccc2)c1,-1.9,91.0,-6.7,0.0,x,
OC(COc1ccc(Br)cc1)Cn1ccnc1 (stereo not given),-0.2,74.0*,1.0,2.4,99.0,
CNC(=O)c1cc(Nc2nnc(-c3ccc(C)c(S(N)(=O)=O)c3)c3ccccc23)ccc1OC,-0.8,74.0*,3.3,0.9,101.0,
Cc1ccc(S(=O)(=O)Cc2ccc(C(=O)N3CCC(C(N)=O)CC3)o2)cc1,1.0,55.0*,1.6,-0.4,98.0,
CC(C)(C)OC(=O)N1CCC[C@@H]1C(=O)N1CCC[C@@H]1C(=O)NCc1ccccc1,1.3,x,x,x,x,
Cc1ccc(Cn2nnc3c(=O)[nH]c(C4CCN(C(=O)c5cccs5)CC4)nc32)cc1,-1.4,100.0,-1.4,-0.4,98.0,
Cc1ccc(S(=O)(=O)Cn2cnnn2)cc1,2.4,60.0*,-15.8,0.6,100.0,
COc1ccc(Cl)cc1NC(=O)COC(C)=O,2.5,100.0,-14.4,-0.7,x,
C[C@@H](C(=O)NCc1ccccc1)[C@@H]1C[C@@]1(C)[C@@H](NC(=O)OCc1ccccc1)c1ccccc1,-0.4,103.0,3.1,4.6,x,
CCCc1nc2ccc(NC(=O)c3cccs3)cc2c(=O)n1Cc1ccc(Cl)cc1,-2.4,73.0*,-5.2,2.2,98.0,
CN(C)c1ccc2c(c1)Sc1cc(N(C)C)ccc1N2C(=O)c1ccccc1,-2.4,73.0*,2.5,0.7,94.0,
O=c1ccn(Cc2ccccc2)c2ccccc12,0.0,72.0*,7.1,-1.5,97.0,
Cc1nc2c(F)c(F)c(C(F)(F)F)c(F)c2[nH]1,1.1,69.0*,-8.5,-0.9,101.0,
CC(=O)C1=CCN(C)CC1,0.4,x,x,x,x,
SMILES,PG9 Ab binder,ABCB6 inh 2,Arr AP2 block,iPSC survival up,ABCB6 blocker 1,others
Cc1cccc(C)c1NC(=O)c1nc(S(=O)(=O)Cc2ccccc2)ncc1Cl,-1.1,93.0,-6.3,-0.2,x,K562 vector FC=237.2
COc1ccc(NC(=O)c2nc(S(=O)(=O)Cc3cccc(C)c3)ncc2Cl)c(OC)c1,-0.8,151.0,-14.6,6.6,x,K562 vector FC=271.4
CCN(Cc1ccccc1)Cc1c(C)[nH]c2c(C)c(C)ccc2c1=O,1.2,55.0*,-0.8,1.1,99.0,
O=C(c1cccs1)N1CCC(c2nc3c(nnn3Cc3cccc(Cl)c3)c(=O)[nH]2)CC1,-2.2,101.0,6.6,0.2,99.0,
COc1ccc(C2=CC(=O)C[C@H](c3ccc(Cl)cc3)C2)cc1,0.0,101.0,-2.0,5.8,x,
COc1cccc(C(=O)NCC(=O)N/N=C/c2cccnc2)c1,-1.0,89.0,24.2,-0.4,x,
COc1ccc(-c2cccc3[nH]c4c(c23)CCN2C(=O)[C@H]3[C@H](C)ON(C)[C@H]3C[C@@H]42)cc1,-0.6,x,x,x,x,
O=c1cc(CSc2nnnn2-c2ccccc2)nc2nc[nH]n12,3.3,64.0*,-4.8,0.0,98.0,
COc1cc2c(C(=O)NCCCOC(C)C)cn(CC(C)C)c(=O)c2cc1OC,-2.4,95.0,-7.6,-1.1,x,
Cc1ccc(NC(=O)c2nc(S(=O)(=O)Cc3ccccc3)ncc2Cl)cc1,-0.2,35.0*,44.1,0.0,85.0,
COC(=O)C1=C(C)N(C)C(=NCc2ccc3c(c2)OCO3)NC1c1ccc(F)cc1 (stereo not given),-0.6,x,x,x,x,
O=C(c1ccco1)N1CCC(c2nc3c(nnn3Cc3ccc(F)cc3)c(=O)[nH]2)CC1,0.0,98.0,0.8,-0.6,100.0,
CN(c1ccc(NC(=O)Cc2cn(C)c3ccccc23)cc1)c1ccccn1,-1.4,x,x,x,x,
CCCc1nnc(NC(=O)c2nc(S(=O)(=O)Cc3cccc(C)c3)ncc2Cl)s1,-3.9,101.0,3.5,0.0,x,K562 vector FC=250.0
Cc1nnc(NC(=O)c2nc(S(=O)(=O)Cc3ccccc3)ncc2Cl)s1,-0.8,113.0,-7.8,-0.1,x,K562 vector FC=213.7
Cc1nn(Cc2ccccc2Cl)c2sc(C(=O)Nc3nccs3)cc12,5.1,88.0,-1.7,-0.8,x,
COc1ccc(OC)c(NC(=O)c2nc(S(=O)(=O)Cc3ccccc3)ncc2Cl)c1,2.5,83.0,20.1,1.2,x,K562 vector FC=594.0
O=C(NCCc1ccc(Cl)cc1)C1CCN(S(=O)(=O)c2cccc3nonc23)CC1,-0.1,97.0,2.9,6.5,x,
O=C(c1cccs1)N1CCC(c2nc3c(nnn3Cc3c(Cl)cccc3Cl)c(=O)[nH]2)CC1,0.2,96.0,-2.6,1.4,100.0,
COc1ccc(Cl)cc1NC(=O)Nc1cnccn1,1.5,96.0,-2.4,0.2,x,
O=C(CSc1nnc(-c2ccc(F)cc2)o1)Nc1ccc(S(=O)(=O)N2CCCCCC2)cc1,0.6,31.0*,-44.8,-1.4,98.0,
CCCCOc1ccc(C(=O)NC2CCCCN(C)C2=O)cc1 (stereo not given),-1.0,x,x,x,x,
COc1ccc(NC(=O)c2ccccc2NC(=O)CSc2ccc(C)cc2)cc1,0.9,58.0*,5.4,-3.7,101.0,
O=C(NCc1ccccc1)c1cc(-c2cccs2)on1,-2.6,62.0*,9.8,-1.7,101.0,
CCCc1ccc(OCCNC(C)=O)cc1,-1.3,68.0*,-3.3,-2.1,102.0,
CCCCCC(O)(c1ccccc1)C(CN1CCOCC1)c1ccccc1 (stereo not given),-0.5,72.0*,-12.1,0.8,100.0,
Cc1ccc(S(=O)(=O)NC(CCCNC(=O)OCc2ccccc2)C(=O)O)cc1 (stereo not given),0.7,x,x,x,x,
COC(=O)[C@]12C[C@H](CC(=O)N3CCN(C(=O)C4CC4)CC3)C(=O)N(Cc3ccccc3)C1=C[C@H](C1CCCC1)O[C@@H]2C,2.0,x,x,x,x,
COC(=O)c1cc2c(c3c4cc(F)ccc4n(S(=O)(=O)c4cccc(C)c4)c13)C(=O)N(Cc1ccc(C(F)(F)F)cc1)C2,1.2,x,x,x,x,
